Assay [1] deals with T1, B2 bradykinin receptor (Homo sapiens, UniProt P30411).
T1 sequence (P30411 whole entry): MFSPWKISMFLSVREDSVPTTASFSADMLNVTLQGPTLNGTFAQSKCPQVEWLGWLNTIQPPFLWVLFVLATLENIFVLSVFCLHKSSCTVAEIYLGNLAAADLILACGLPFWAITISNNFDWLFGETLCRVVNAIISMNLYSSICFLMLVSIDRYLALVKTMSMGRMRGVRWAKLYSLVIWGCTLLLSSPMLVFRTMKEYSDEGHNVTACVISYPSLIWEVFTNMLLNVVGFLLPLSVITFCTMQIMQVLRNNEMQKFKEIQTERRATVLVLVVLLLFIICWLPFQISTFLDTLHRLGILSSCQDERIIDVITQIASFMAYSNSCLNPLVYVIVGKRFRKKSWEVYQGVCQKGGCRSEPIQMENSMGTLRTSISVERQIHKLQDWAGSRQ
The experiment in a line: Inhibition of [3H]BK (1.0 nM) binding to the human bradykinin receptor B2, expressed in CHO cells. It is filed as cell-based. In short, it runs like this: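 Whole CHO (dhfr-) cells stably expressing human B2, seeded 3.0 × 10^4 cells/well and cultured 1 day. Incubated with 1.0 nM [3H]BK plus test compound for 2 h at 4 °C in pH 7.2 HEPES/N-methyl-D-glucamine buffer with bacitracin, enalaprilat and 0.1% BSA. Cells lysed in SDS/NaOH for scintillation counting. Nonspecific binding with 1 μM BK; three experiments.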

Assay [2] addresses T2, B2 bradykinin receptor (Cavia porcellus, UniProt O70526).
T2 sequence (O70526 whole entry): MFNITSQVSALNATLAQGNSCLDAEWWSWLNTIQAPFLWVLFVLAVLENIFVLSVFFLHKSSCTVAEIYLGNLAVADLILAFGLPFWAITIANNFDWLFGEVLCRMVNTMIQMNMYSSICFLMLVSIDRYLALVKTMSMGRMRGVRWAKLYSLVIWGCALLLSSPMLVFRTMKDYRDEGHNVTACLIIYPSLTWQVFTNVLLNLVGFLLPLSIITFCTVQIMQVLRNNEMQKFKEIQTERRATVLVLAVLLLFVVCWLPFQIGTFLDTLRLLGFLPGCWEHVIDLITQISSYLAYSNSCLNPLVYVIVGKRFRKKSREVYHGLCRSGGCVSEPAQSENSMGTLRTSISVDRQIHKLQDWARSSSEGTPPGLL
Briefly: Concentration required to inhibit specific binding of [3H]-BK(0.06 nM) to the bradykinin receptor B2. In outline: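 Guinea pig (male Hartley) ileum membranes in pH 6.8 TES buffer with phenanthroline, bacitracin, DTT, captopril and 0.1% BSA; 0.2 mg protein/mL incubated with 0.06 nM [3H]BK and varying test concentrations, 60 min at room temperature; filtration on glass fiber filters, scintillation counting. Nonspecific binding with 1 μM unlabeled BK. IC50 averaged over at least three determinations.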

Assay [3] relates to WI-38. Briefly: Relative agonistic activity (10 uM) induced PGE-2 production in human fibroblast WI-38 cells compared to bradykinin (100 nM). It is filed as functional. In short, it runs like this: (§1)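 WI-38 human fibroblasts seeded 1 × 10^5 cells/well in E-MEM with 1% FBS, cultured 24 h. Medium replaced with Hanks-BSA buffer, then test compound for 30 min at 37 °C. Supernatant PGE2 measured by EIA, with control (no compound) subtracted. Result expressed relative to 100 nM BK.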

In assay [4] the test system is WI-38. The experiment in a line: Relative agonistic activity (1 uM) induced PGE-2 production in human fibroblast WI-38 cells compared to bradykinin (100 nM). The assay is classed as functional. In outline: as §1
Assay [5] has as its target T3, B2 bradykinin receptor (Homo sapiens) (UniProt P30411).
T3 sequence (whole entry): T1 sequence (P30411 whole entry)
Briefly: (§2) Relative induced inositol phosphate formation in CHO cells expressing the human B2 receptor compared to bradykinin (10 nM). It is filed as functional, cell-based. In short, it runs like this:
(§3)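 Human B2-expressing CHO cells labeled with [3H]inositol (1 μCi/mL) for 24 h, preincubated with 10 mM LiCl, then exposed to compound for 30 min at 37 °C. Stopped with 5% TCA; IP1–IP3 separated by anion-exchange chromatography and counted. Basal radioactivity subtracted; response expressed relative to 10 nM BK.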

The target of assay [6] is T3, B2 bradykinin receptor (Homo sapiens). The assay is described as §2. It is filed as functional, cell-based. In short, it runs like this: as §3
The source holds these as a separate data set.

Assay [7] concerns the target T2, B2 bradykinin receptor. The experiment in a line: Concentration required to inhibit specific binding of [3H]-BK(0.06 nM) to the B2 receptor in guinea pig ileum membrane;. The assay is classed as tissue-based. In outline: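 Male Hartley guinea pig ileum membranes (homogenised, 1000g debris spin, 10000g pellet) at 0.2 mg protein/mL in pH 6.8 TES buffer with 1,10-phenanthroline, bacitracin, DTT, captopril, 0.1% BSA; incubated with 0.06 nM [3H]BK and varying compound concentrations, 60 min room temperature; GF/B filtration, scintillation counting. Nonspecific binding with 1 μM unlabeled BK; three experiments; IC50 averaged from ≥3 determinations.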

For assay [8], the target named is T3, B2 bradykinin receptor (Homo sapiens). Briefly: Relative agonistic activity (10 uM) induced inositol phosphate formation in CHO cells expressing the human B2 receptor compared to bradykinin (10 nM). It is filed as functional, cell-based. In short, it runs like this:
as §3

A value given as a limit tells only on which side of the number the result lay.

The IC50 is the midpoint of a concentration-inhibition curve. Low readings indicate inhibition by little substance, high ones a need for much substance. In the case of `COc1nc2c(OCc3c(Cl)ccc(N(C)C(=O)CNC(=O)/C=C/c4ccc(NC(C)=O)nc4)c3Cl)cccc2n1Cc1ccccc1`, the concentration for half-maximal inhibition (IC50) is 2.5 nM on B2 bradykinin receptor [1] and 26 nM on B2 bradykinin receptor [2]. Further, the results for the Relative agonistic activity with WI-38 [3] and in the assay on WI-38 [4] were 73.9% and 84.5%, respectively.

Take `CC(=O)Nc1ccc(/C=C/C(=O)NCC(=O)N(C)c2ccc(Cl)c(COc3cccc4c(OCc5ccccn5)cc(C)nc34)c2Cl)cn1`: the half-maximal inhibitory concentration (IC50) on B2 bradykinin receptor [1] and on B2 bradykinin receptor [2] was 1.2 nM each time. The Relative agonistic activity in assay [5] is 57%; in assay [6], 43.4%.

Consider `CNC(=O)c1ccc(/C=C/C(=O)NCC(=O)N(C)c2ccc(Cl)c(COc3cccc4c(OCc5ccccn5)cc(C)nc34)c2Cl)cc1OC`, for which the IC50 on B2 bradykinin receptor [1] is 0.69 nM. In addition, the Relative agonistic activity turned out to be 73.9% in assay [5] and 54.9% in assay [6].

In the case of `COc1nc2c(OCc3c(Cl)ccc(N(C)C(=O)CNC(=O)/C=C/c4ccc(NC(C)=O)nc4)c3Cl)cccc2n1Cc1ccccn1`, the IC50 at B2 bradykinin receptor [1] turned out to be 0.68 nM. Besides, the Relative agonistic activity in the assay with WI-38 [3] was 89.5%; in the assay with WI-38 [4], 114%.

Turning to `CNC(=O)c1ccc(/C=C/C(=O)NCC(=O)N(C)c2ccc(Cl)c(COc3cccc4c(OC5CCCC5)cc(C)nc34)c2Cl)cc1`, the results for the IC50 on B2 bradykinin receptor [1] and on B2 bradykinin receptor [2] were 61 nM and 25 nM, respectively.

`CCCOc1cc(C)nc2c(OCc3c(Cl)ccc(N(C)C(=O)CNC(=O)/C=C/c4ccc(C(=O)NC)cc4)c3Cl)cccc12`: the IC50 at B2 bradykinin receptor [1] turned out to be 77 nM; at B2 bradykinin receptor [2], 1.2 nM.

In the case of `CCOc1cc(C)nc2c(OCc3c(Cl)ccc(N(C)C(=O)CNC(=O)/C=C/c4ccc(C(=O)NC)cc4)c3Cl)cccc12`, the results for the IC50 on B2 bradykinin receptor [1] and on B2 bradykinin receptor [2] were 34 nM and 0.19 nM, respectively.

On to `Cc1cc(OCc2ccccn2)c2cccc(OCc3c(Cl)ccc(N(C)C(=O)CNC(=O)/C=C/c4ccc(NC(=O)c5ccncc5)cc4)c3Cl)c2n1`, for which the IC50 at B2 bradykinin receptor [1] is 0.56 nM; on B2 bradykinin receptor [7] it was 6.1 nM. In addition, the Relative agonistic activity in assay [5] was determined as 26.9%; in assay [6] it was 42.3%.

For the compound `CNC(=O)c1ccc(/C=C/C(=O)NCC(=O)N(C)c2ccc(Cl)c(COc3cccc4c(OCc5ccccn5)cc(C)nc34)c2Cl)cn1`, at B2 bradykinin receptor [1], the IC50 is 1.4 nM. Further, the Relative agonistic activity in assay [5] was 57.6%; in assay [6], 50.5%.

Consider `CNC(=O)c1ccc(/C=C/C(=O)NCC(=O)N(C)c2ccc(Cl)c(COc3cccc4c(OCC(=O)N(C)C)cc(C)nc34)c2Cl)cc1`, for which the IC50 came out at 3.7 nM at B2 bradykinin receptor [1] and 30 nM at B2 bradykinin receptor [2]. Also, the Relative agonistic activity came to 30.8% in assay [5] and 24.4% in assay [8].

For the compound `COc1nc2c(OCc3c(Cl)ccc(N(C)C(=O)CNC(=O)/C=C/c4ccc(NC(C)=O)nc4)c3Cl)cccc2n1C`, the results for the Relative agonistic activity with WI-38 [3] and in the assay on WI-38 [4] were 24.2% and 4.2%, respectively.

Turning to `CNC(=O)c1ccc(/C=C/C(=O)NCC(=O)N(C)c2ccc(Cl)c(COc3cccc4c(OCC(=O)O)cc(C)nc34)c2Cl)cc1`, the 50% inhibitory concentration (IC50) on B2 bradykinin receptor [1] was over 1000 nM; at B2 bradykinin receptor [2], 50 nM.

Consider `CNC(=O)c1ccc(/C=C/C(=O)NCC(=O)N(C)c2ccc(Cl)c(COc3cccc4c(OC)cc(C)nc34)c2Cl)cc1`, for which the IC50 on B2 bradykinin receptor [1] was 8.1 nM; at B2 bradykinin receptor [2] it was 0.23 nM.

`Cc1cc(OCc2ccccn2)c2cccc(OCc3c(Cl)ccc(N(C)C(=O)CNC(=O)/C=C/c4ccc(NC(=O)Cc5ccncc5)nc4)c3Cl)c2n1`: the IC50 on B2 bradykinin receptor [1] amounted to 2.4 nM. Also, the Relative agonistic activity worked out at 40.3% in assay [5] and 39.8% in assay [6].

`CNC(=O)c1ccc(/C=C/C(=O)NCC(=O)N(C)c2ccc(Cl)c(COc3cccc4c(OC(C)C)cc(C)nc34)c2Cl)cc1`: the concentration for half-maximal inhibition (IC50) at B2 bradykinin receptor [1] amounted to 13 nM; on B2 bradykinin receptor [2], 1.2 nM.

Take `CCOC(=O)COc1cc(C)nc2c(OCc3c(Cl)ccc(N(C)C(=O)CNC(=O)/C=C/c4ccc(C(=O)NC)cc4)c3Cl)cccc12`: the IC50 was 2.6 nM on B2 bradykinin receptor [1] and 20 nM at B2 bradykinin receptor [2]. The Relative agonistic activity in assay [5] was 53.7%; in assay [8], 66.4%.

For `COCCn1c(OC)nc2c(OCc3c(Cl)ccc(N(C)C(=O)CNC(=O)/C=C/c4ccc(NC(C)=O)nc4)c3Cl)cccc21`, the 50% inhibitory concentration (IC50) on B2 bradykinin receptor [1] stood at 3.5 nM; at B2 bradykinin receptor [2] it was 4.6 nM. Besides, the Relative agonistic activity in the assay with WI-38 [3] turned out to be 54.8%; in the assay with WI-38 [4], 38.3%.

In the case of `CCOC(=O)Cn1c(OC)nc2c(OCc3c(Cl)ccc(N(C)C(=O)CNC(=O)/C=C/c4ccc(NC(C)=O)nc4)c3Cl)cccc21`, the IC50 at B2 bradykinin receptor [1] came to 0.91 nM; at B2 bradykinin receptor [2], 4.2 nM. The Relative agonistic activity in the assay with WI-38 [3] turned out to be 121%.

Regarding `Cc1cc(OCc2ccccn2)c2cccc(OCc3c(Cl)ccc(N(C)C(=O)CNC(=O)/C=C/c4ccc(C(=O)Nc5ccncc5)cc4)c3Cl)c2n1`, the IC50 on B2 bradykinin receptor [1] is 0.4 nM. The Relative agonistic activity in assay [5] came to 47.4%; in assay [6], 36.7%.

On B2 bradykinin receptor [1], `Cc1cc(OCc2ccccn2)c2cccc(OCc3c(Cl)ccc(N(C)C(=O)CNC(=O)/C=C/c4ccc(N5CCCC5=O)cc4)c3Cl)c2n1` gave an IC50 of 0.83 nM. For the same compound, the Relative agonistic activity in assay [5] is 67.4%; in assay [6], 42.9%.

In the case of `Cc1cc(OCc2ccccn2)c2cccc(OCc3c(Cl)ccc(N(C)C(=O)CNC(=O)/C=C/c4ccc(C(=O)N(C)C)cc4)c3Cl)c2n1`, the IC50 at B2 bradykinin receptor [1] was found to be 1.4 nM. Further, the figures for the Relative agonistic activity in assay [5] and in assay [6] were 34.3% and 22.3%, respectively.

In the case of `CNC(=O)c1ccc(/C=C/C(=O)NCC(=O)N(C)c2ccc(Cl)c(COc3cccc4c(OCc5ccccn5)cc(C)nc34)c2Cl)cc1`, the results for the IC50 on B2 bradykinin receptor [1] and at B2 bradykinin receptor [2] were 0.41 nM and 2.3 nM, respectively. Besides, the Relative agonistic activity in assay [5] is 59.5%; in assay [8] it was 56.9%; in assay [6], 51.3%; with WI-38 [3], 140%; with WI-38 [4], 81.2%.

For the origin of these results see ChEMBL document CHEMBL1148461, “Discovery of the first non-peptide full agonists for the human bradykinin B(2) receptor incorporating 4-(2-picolyloxy)quinoline and 1-(2-picolyl)benzimidazole frameworks” (J Med Chem, 2004).
